Data on 9 compounds can be found in PMC2839030 (Chemical research in toxicology, 2010).

Format in all cases: biochemical
One data set has as its target T1, CYP1A1 (Homo sapiens, UniProt P04798).
T1 sequence (P04798 1-512): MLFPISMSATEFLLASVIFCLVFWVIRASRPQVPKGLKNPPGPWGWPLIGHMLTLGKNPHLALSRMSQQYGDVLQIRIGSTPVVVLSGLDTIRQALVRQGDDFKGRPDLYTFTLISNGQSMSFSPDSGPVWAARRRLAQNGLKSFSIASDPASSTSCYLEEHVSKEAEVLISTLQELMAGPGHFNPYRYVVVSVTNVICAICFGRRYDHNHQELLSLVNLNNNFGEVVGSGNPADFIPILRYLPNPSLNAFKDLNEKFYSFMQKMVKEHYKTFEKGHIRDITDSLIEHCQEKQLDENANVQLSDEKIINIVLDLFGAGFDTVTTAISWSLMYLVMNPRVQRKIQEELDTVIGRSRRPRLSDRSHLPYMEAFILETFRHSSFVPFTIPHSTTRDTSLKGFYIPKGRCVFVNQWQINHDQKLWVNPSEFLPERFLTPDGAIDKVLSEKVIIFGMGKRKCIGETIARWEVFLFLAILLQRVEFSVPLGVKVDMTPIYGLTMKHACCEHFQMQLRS
In words: 7-Ethoxyresorufin O-deethylation. The conditions noted are these: for Type of inhibition of P450 1A1: pre-incubation assays in the presence and absence of NADPH. The procedure, abridged:
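Human CYP1A1 supersomes with P450 reductase in 0.1 M phosphate pH 7.6 plus MgCl2, ethoxyresorufin (1.0 mM DMSO stock) and test compound in DMSO at varied concentrations. NADPH-regenerating system starts reaction, 37°C. Product fluorescence ex 530/em 585 nm. Quadratic fit of progress curves, b term as rate. IC50 from Dixon plot x-intercept. Mechanism: 5-min 37°C pre-incubation ± NADPH before substrate.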

The target in another data set is T2, human CYP1A2 (Homo sapiens, UniProt P05177).
T2 sequence (P05177 2-516 limits assumed): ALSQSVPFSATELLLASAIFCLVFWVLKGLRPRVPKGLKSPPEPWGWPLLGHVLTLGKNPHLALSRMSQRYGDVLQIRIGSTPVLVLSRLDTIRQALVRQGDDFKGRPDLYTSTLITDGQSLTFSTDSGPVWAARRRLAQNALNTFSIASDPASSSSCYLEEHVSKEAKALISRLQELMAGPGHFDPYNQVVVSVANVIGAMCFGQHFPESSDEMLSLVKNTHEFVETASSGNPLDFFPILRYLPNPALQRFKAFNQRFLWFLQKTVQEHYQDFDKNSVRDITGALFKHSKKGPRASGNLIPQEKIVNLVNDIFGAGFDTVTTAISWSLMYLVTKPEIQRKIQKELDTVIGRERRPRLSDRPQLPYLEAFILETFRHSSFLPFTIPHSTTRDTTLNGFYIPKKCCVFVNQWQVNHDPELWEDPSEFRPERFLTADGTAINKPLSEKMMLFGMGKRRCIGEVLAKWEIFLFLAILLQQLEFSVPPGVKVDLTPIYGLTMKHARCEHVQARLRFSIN
In words: 7-Methoxyresorufin O-demethylation. The conditions noted are these: for Type of inhibition of P450 1A2: pre-incubation assays in the presence and absence of NADPH.

The next data set concerns the target T3, rat CYP2B1 (Rattus norvegicus, UniProt P00176).
T3 sequence (P00176 1-491): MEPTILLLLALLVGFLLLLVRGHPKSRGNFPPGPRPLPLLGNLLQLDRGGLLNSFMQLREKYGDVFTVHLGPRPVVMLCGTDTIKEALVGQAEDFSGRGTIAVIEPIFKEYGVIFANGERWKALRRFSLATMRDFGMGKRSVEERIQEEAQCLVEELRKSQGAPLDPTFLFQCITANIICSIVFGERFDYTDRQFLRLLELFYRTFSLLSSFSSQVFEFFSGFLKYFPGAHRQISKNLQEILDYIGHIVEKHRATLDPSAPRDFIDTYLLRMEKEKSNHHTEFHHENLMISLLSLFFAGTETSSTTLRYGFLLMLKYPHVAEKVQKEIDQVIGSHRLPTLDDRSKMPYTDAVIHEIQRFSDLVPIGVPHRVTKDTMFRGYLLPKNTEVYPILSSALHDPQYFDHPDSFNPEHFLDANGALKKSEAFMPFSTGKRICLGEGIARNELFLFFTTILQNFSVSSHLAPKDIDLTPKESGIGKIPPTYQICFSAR
In words: 7-Pentoxyresorufin O-depentylation. The procedure, abridged: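 Rat CYP2B1 supersomes (with P450 reductase and cytochrome b5) in 0.1 M potassium phosphate pH 7.6 with MgCl2, pentoxyresorufin (1.0 mM stock in DMSO) and test compound in DMSO at several concentrations, with a DMSO-only control. Reaction started with NADPH-regenerating system at 37°C; resorufin fluorescence read over time (ex 530/em 585 nm). Rates from second-order curve fits; IC50 from Dixon plot x-intercept.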

Another data set concerns the target T4, human CYP2A6 (Homo sapiens, UniProt P11509).
T4 sequence (P11509 1-494): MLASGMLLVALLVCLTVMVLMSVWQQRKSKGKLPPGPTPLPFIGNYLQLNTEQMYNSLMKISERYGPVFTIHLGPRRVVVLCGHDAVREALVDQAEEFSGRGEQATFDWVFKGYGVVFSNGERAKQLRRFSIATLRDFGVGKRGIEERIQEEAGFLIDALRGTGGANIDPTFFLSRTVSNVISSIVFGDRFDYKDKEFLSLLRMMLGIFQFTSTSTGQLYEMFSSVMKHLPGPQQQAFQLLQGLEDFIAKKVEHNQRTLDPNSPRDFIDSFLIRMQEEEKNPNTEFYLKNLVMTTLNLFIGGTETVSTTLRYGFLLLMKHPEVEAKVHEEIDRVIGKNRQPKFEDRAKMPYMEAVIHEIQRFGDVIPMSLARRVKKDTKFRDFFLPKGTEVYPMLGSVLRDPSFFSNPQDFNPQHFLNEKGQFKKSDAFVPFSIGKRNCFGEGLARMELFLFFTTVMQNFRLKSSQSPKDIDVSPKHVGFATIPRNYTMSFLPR
In words: Coumarin 7-hydroxylation assay in supersomes.

Read-outs that look alike come from different tables or passages of the source.

In the case of `C#Cc1ccc2ccc3cccc4ccc1c2c34` [Compound 1-EP, 1-ethynylpyrene], the IC50 – broadly, the concentration needed to halve the response being measured – was 180 nM against CYP1A1, 320 nM at human CYP1A2, 40 nM against rat CYP2B1 and over 10000 nM on human CYP2A6. For the same compound, the “Type of inhibition of P450 1A1” value at CYP1A1 was “mechanism-based inhibitors”. Moreover, the “Type of inhibition of P450 1A2” value at human CYP1A2 is on record as “mechanism-based inhibitors”.

For the compound `CC#Cc1cc2ccccc2c2ccccc12` [Compound 9-MEPhen, 9-(1-propynyl)phenanthrene], the 50% inhibitory concentration (IC50) is 2630 nM against CYP1A1; 2260 nM on CYP1A1 (human, pH 7.6, probe 7-ethoxyresorufin); over 10000 nM at rat CYP2B1; over 10000 nM on human CYP2A6. The “Type of inhibition of P450 1A1” value at CYP1A1 is recorded as “mechanism-based inhibitors”. In addition, at human CYP1A2, the “Type of inhibition of P450 1A2” value is given as “mechanism-based inhibitors”.

`C#Cc1ccc2c(ccc3ccccc32)c1` [Compound 2-Ephen, 2-ethynylphenanthrene]: the half-maximal inhibitory concentration (IC50) against CYP1A1 is 610 nM; against human CYP1A2 it was 340 nM; against rat CYP2B1 it was 170 nM; against human CYP2A6, over 10000 nM. Also, at CYP1A1, the “Type of inhibition of P450 1A1” value was “mechanism-based inhibitors”. For the same compound, the “Type of inhibition of P450 1A2” value at human CYP1A2 is reported as “mechanism-based inhibitors”.

With `C#Cc1cc2ccccc2c2ccccc12` [Compound 9-Ephen, 9-ethynylphenanthrene], the IC50 at CYP1A1 is 620 nM; against rat CYP2B1, 70 nM; against human CYP2A6 it was over 10000 nM. For the same compound, the “Type of inhibition of P450 1A1” value at CYP1A1 was “mechanism-based inhibitors”. Moreover, the “Type of inhibition of P450 1A2” value at human CYP1A2 is “mechanism-based inhibitors”.

For `CC#Cc1ccc2ccc3cccc4ccc1c2c34` [Compound 1-MEP, 1-(1-propynyl)pyrene], the IC50 against CYP1A1 was 20 nM; on human CYP1A2, 60 nM; against rat CYP2B1 it was 830 nM; against human CYP2A6, over 10000 nM. The “Type of inhibition of P450 1A1” value at CYP1A1 is given as “mechanism-based inhibitors”. The “Type of inhibition of P450 1A2” value at human CYP1A2 is recorded as “mechanism-based inhibitors”.

As to `CC#Cc1cc2cccc3ccc4cccc1c4c32` [Compound 4-MEP, 4-(1-propynyl)pyrene], the IC50 against CYP1A1 was 370 nM; against rat CYP2B1, 2260 nM; against human CYP2A6, over 10000 nM. On CYP1A1, the “Type of inhibition of P450 1A1” value is given as “mechanism-based inhibitors”.

Consider `CC#Cc1ccc2c(ccc3ccccc32)c1` [Compound 2-MEPhen, 2-(1-propynyl)phenanthrene], for which the IC50 at CYP1A1 was 160 nM; against human CYP1A2, 600 nM; against rat CYP2B1 it was over 10000 nM; against human CYP2A6, over 10000 nM. Also, the “Type of inhibition of P450 1A1” value at CYP1A1 is “mechanism-based inhibitors”. Also, the “Type of inhibition of P450 1A2” value at human CYP1A2 is listed as “mechanism-based inhibitors”.

Turning to `C#Cc1ccc2ccc3ccccc3c2c1` [Compound 3-Ephen, 3-ethynylphenanthrene], the IC50 is 1030 nM at CYP1A1, 280 nM on human CYP1A2, 480 nM on rat CYP2B1 and over 10000 nM at human CYP2A6. For the same compound, the “Type of inhibition of P450 1A1” value at CYP1A1 is recorded as “mechanism-based inhibitors”. The “Type of inhibition of P450 1A2” value at human CYP1A2 is “mechanism-based inhibitors”.

On to `CCC#Cc1ccc2ccc3cccc4ccc1c2c34` [Compound 1-EEP, 1-(1-butynyl)pyrene], for which the IC50 at CYP1A1 was 720 nM; at human CYP1A2, 430 nM; at rat CYP2B1, over 10000 nM; on human CYP2A6, over 10000 nM. In addition, the “Type of inhibition of P450 1A1” value at CYP1A1 is on record as “mechanism-based inhibitors”. Further, the “Type of inhibition of P450 1A2” value at human CYP1A2 is recorded as “mechanism-based inhibitors”.
